Data from ChEMBL document CHEMBL2029288, “Coumarin-trioxane hybrids: synthesis and evaluation as a new class of antimalarial scaffolds” (Bioorg Med Chem Lett, 2012).
≈ marks a conversion by molar mass, not a printed value.

What was measured:
[1] = tested on: Plasmodium falciparum; assay: Antimalarial activity against chloroquine-sensitive Plasmodium falciparum 3D7 after 72 hrs by MSF assay; format: functional, organism-based; details: 3D7, 72 h
Summary of the method: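 Parasites in 1% cell suspension at 0.8–1% initial parasitaemia, exposed to compounds in duplicate wells for 72 h at 37 °C under 5% CO2 in air. SYBR Green-I then added for 1 h at 37 °C; fluorescence read at excitation 485 ± 20 nm, emission 530 ± 20 nm. Signal expressed as percent of untreated controls; IC50 by logit regression. Chloroquine standard.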

[2] = tested on: Plasmodium yoelii nigeriensis; assay: Antimalarial activity against multi drug-resistant Plasmodium yoelii nigeriensis infected in Swiss mouse assessed as suppression in parasitemia at 96 mg/kg, po on day 4; format: functional
Summary of the method: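 Peters's 4-day suppressive test in Swiss mice infected with P. yoelii nigeriensis. Compound given orally at 96 mg/kg/day for 4 days; parasitaemia suppression scored on day 4.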

`C=C(c1ccc(Br)cc1)C1COC(c2cc(C(C)CC)c3oc(=O)c(C(=O)OC)cc3c2)OO1` (centres undefined) gave an IC50 [1] of 0.076 µg/mL (≈ 0.144 µM).
`C=C(c1ccc(F)cc1)C1COC(c2cc(C)c3oc(=O)c(C(=O)OC)cc3c2)OO1` (centres undefined) showed an IC50 [1] of over 0.5 µg/mL.
In the case of `CO[C@H]1O[C@@H]2O[C@@]3(C)CC[C@H]4[C@H](C)CC[C@@H]([C@H]1C)[C@@]24OO3` [ARTEMETHER], the IC50 [1] was 0.0004 µg/mL (≈ 0.00134 µM).
Molecule `C=C(c1ccc(C)cc1)C1COC(c2cc(C(C)CC)c3oc(=O)c(C(=O)OC)cc3c2)OO1` (centres undefined) has an IC50 [1] of 0.132 µg/mL (≈ 0.284 µM).
In the case of `C=C(c1ccc(C)cc1)C1COC(c2cc(C(C)CC)c3oc(=O)c(C(=O)OCC)cc3c2)OO1` (centres undefined), the IC50 [1] was 0.0393 µg/mL (≈ 0.0821 µM).
`C=C(c1ccc(F)cc1)C1COC(c2cc(C(C)CC)c3oc(=O)c(C(=O)OCC)cc3c2)OO1` (centres undefined) was tested, and the IC50 [1] was 0.117 µg/mL (≈ 0.242 µM).
Molecule `C=C(c1ccc(Br)cc1)C1COC(c2cc(C)c3oc(=O)c(C(=O)OC)cc3c2)OO1` (centres undefined) has an IC50 [1] of 0.306 µg/mL (≈ 0.628 µM).
`C=C(c1ccc(F)cc1)C1COC(c2cc(C)c3oc(=O)c(C(=O)OCC)cc3c2)OO1` (centres undefined) gave an IC50 [1] of over 0.5 µg/mL.
`C=C(c1ccc(C)cc1)C1COC(c2cc(C)c3oc(=O)c(C(=O)OC)cc3c2)OO1` (centres undefined) was tested, and the IC50 [1] was 0.361 µg/mL (≈ 0.853 µM).
Work on `C=C(c1ccc(Br)cc1)C1COC(c2cc(C)c3oc(=O)c(C(=O)OCC)cc3c2)OO1` (centres undefined) yielded an IC50 [1] of 0.246 µg/mL (≈ 0.49 µM).
`C=C(c1ccc(C)cc1)C1COC(c2cc(C)c3oc(=O)c(C(=O)OCC)cc3c2)OO1` (centres undefined) was tested, and the IC50 [1] was 0.262 µg/mL (≈ 0.601 µM) and the Activity [2] was 41.14%.
`C=C(c1ccc(Br)cc1)C1COC(c2cc(C(C)CC)c3oc(=O)c(C(=O)OCC)cc3c2)OO1` (centres undefined) was tested, and the IC50 [1] was 0.11 µg/mL (≈ 0.203 µM).
`C=C(c1ccc(F)cc1)C1COC(c2cc(C(C)CC)c3oc(=O)c(C(=O)OC)cc3c2)OO1` (centres undefined) gave an IC50 [1] of 0.203 µg/mL (≈ 0.433 µM).
